Laboratory results as given in ChEMBL document CHEMBL4342481, “Spiro-oxindole Piperidines and 3-(Azetidin-3-yl)-1H-benzimidazol-2-ones as mGlu2 Receptor PAMs” (ACS Med Chem Lett, 2020).

Legend:
[1] = Positive allosteric modulation of mGlu2 receptor in CHO cell membranes preincubated for 30 mins in presence of 4 uM glutamate followed by [35S]GTPgammaS addition and measured after 30 mins by scintillation counting analysis; set-up: species or system Cricetulus griseus
In short: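 No absolute EC50 was given where the concentration–response curve reached no clear upper plateau.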

CHO [2] = experiment: Positive allosteric modulation of mGlu2 receptor in CHO cell membranes preincubated for 30 mins in presence of 4 uM glutamate followed by [35S]GTPgammaS addition and measured after 30 mins by scintillation counting analysis relative to control; details: Cricetulus griseus
In short: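 EMAX is the % response, given as the median of at least two experiments with standard deviation.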

CHO [3] = experiment: Positive allosteric modulation of mGlu2 receptor in CHO cell membranes at 1 uM preincubated for 30 mins in presence of 4 uM glutamate followed by [35S]GTPgammaS addition and measured after 30 mins by scintillation counting analysis; details: Cricetulus griseus
[4] = Stability in human liver microsomes assessed as percentage of compound metabolized at 5 uM after 15 mins; format: ADME, Microsome; details: for metabolised at 0.25 h, 5 µM: liver microsomes, read-out: Drug metabolism
[5] = Stability in rat liver microsomes assessed as percentage of compound metabolized at 5 uM after 15 mins; format: ADME, Microsome; details: for metabolised at 0.25 h, 5 µM: liver microsomes, read-out: Drug metabolism
[6] = Brain to plasma permeability coefficient, Kp in Sprague-Dawley rat at 30 mg/kg, po after 2 hrs; format: ADME, organism-based
In short: (§1)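 Single oral dose to male Sprague–Dawley rats (n = 1), given as a suspension in 20% HP-β-CD at pH 7, at 10 or 30 mg/kg. Plasma (ng/mL) and brain (ng/g) levels were taken at 2 and 4 h. Kp is the brain/plasma partition coefficient at 2 h.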

[7] = Drug level in Sprague-Dawley rat plasma at 30 mg/kg, po after 2 hrs; format: ADME, organism-based; in short: as §1
[8] = Drug level in Sprague-Dawley rat plasma at 30 mg/kg, po after 4 hrs; format: ADME, organism-based; in short: as §1
[9] = Drug concentration in Sprague-Dawley rat brain at 30 mg/kg, po after 2 hrs; format: ADME, organism-based; details: read-out: Drug uptake; in short: as §1
[10] = Drug concentration in Sprague-Dawley rat brain at 30 mg/kg, po after 4 hrs; format: ADME, organism-based; details: read-out: Drug uptake; in short: as §1
MDR1 [11] = experiment: Efflux ratio of permeability in pig LLC-PK1 cells transfected with MDR1; format: ADME, cell-based, Sus scrofa
MDR1 [12] = experiment: Permeability in pig LLC-PK1 cells transfected with MDR1 gene; format: ADME, cell-based, Sus scrofa; details: read-out: permeability
[13] = Brain to plasma permeability coefficient, Kp in Sprague-Dawley rat at 10 mg/kg, po after 2 hrs; format: ADME, organism-based; in short: as §1
[14] = Drug level in Sprague-Dawley rat plasma at 10 mg/kg, po after 2 hrs; format: ADME, organism-based; in short: as §1
[15] = Drug level in Sprague-Dawley rat plasma at 10 mg/kg, po after 4 hrs; format: ADME, organism-based; in short: as §1
[16] = Drug concentration in Sprague-Dawley rat brain at 10 mg/kg, po after 2 hrs; format: ADME, organism-based; details: read-out: Drug uptake; in short: as §1
[17] = Drug concentration in Sprague-Dawley rat brain at 10 mg/kg, po after 4 hrs; format: ADME, organism-based; details: for concentration at 4 h: Sprague-Dawley, brain, read-out: Drug uptake; in short: as §1
[18] = molecular target: Adenosine receptor A2b (Homo sapiens) (UniProt P29275); experiment: Displacement of radioligand from human adenosine A2B receptor
[19] = microsomes, 0.25 h, 5 µM, BLD = below limit of detection

Chain of Adenosine receptor A2b (Homo sapiens) (P29275 whole entry, looked up): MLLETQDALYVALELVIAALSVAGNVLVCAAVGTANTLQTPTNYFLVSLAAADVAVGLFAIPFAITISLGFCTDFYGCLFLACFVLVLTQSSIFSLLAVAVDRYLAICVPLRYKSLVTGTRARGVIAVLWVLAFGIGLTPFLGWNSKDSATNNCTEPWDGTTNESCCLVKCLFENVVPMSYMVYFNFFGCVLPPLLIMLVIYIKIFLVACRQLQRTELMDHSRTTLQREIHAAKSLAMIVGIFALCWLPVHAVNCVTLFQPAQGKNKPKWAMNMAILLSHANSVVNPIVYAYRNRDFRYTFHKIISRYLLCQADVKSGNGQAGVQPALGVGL

| Compound | EC50 [1] [nM] | Emax (CHO [2]) [%] | Activity (CHO [3]) [%] | metabolised at 0.25 h, 5 µM [4] [%] | metabolised at 0.25 h, 5 µM [5] [%] | other results |
| --- | --- | --- | --- | --- | --- | --- |
| CCNc1cc(N2CCC3(CC2)C(=O)Nc2ccc(Br)cc23)nnc1Cl | 240 | 394 | 263 | 8 | 65 | – |
| O=C1Nc2ccc(Cl)cc2C12CCN(c1ccc(Cl)nn1)CC2 | 1000 | 187 | 80 | 8 | 76 | – |
| CCNc1cc(N2CC(n3c(=O)[nH]c4ccccc43)C2)ncc1Cl | 120 | 381 | – | 27 | 88 | – |
| O=C1Nc2cccc(Br)c2C12CCN(c1ccc(Cl)nn1)CC2 | – | 108 | 31 | – | – | – |
| Cc1ccc(N2CCC3(CC2)C(=O)Nc2ccc(Br)cc23)nn1 | – | 228 | 36 | 17 | 69 | – |
| CCOc1cc(N2CC(n3c(=O)[nH]c4cc(C(F)(F)F)ccc43)C2)ncc1Cl | 80 | 218 | – | 4 | 12 | Kp at 2 h [6]: 0.14; concentration at 2 h [7]: 2660 ng/mL; concentration at 4 h [8]: 5090 ng/mL; concentration at 2 h [9]: 371 ng/g; concentration at 4 h [10]: 996 ng/g; efflux ratio (MDR1 [11]): 1.24; Papp (MDR1 [12]): 9 ×10⁻⁶ cm/s |
| CCOc1ccc(N2CCC3(CC2)C(=O)Nc2ccc(Br)cc23)nn1 | > 10000 | 52 | 5 | 7 | 31 | – |
| FC(F)(F)c1cccc(C2CCN(c3ccc(Cl)nn3)CC2)c1 | 2290 | 128 | – | – | – | – |
| CCOc1cc(N2CCC3(CC2)C(=O)Nc2ccc(Br)cc23)nnc1C(F)(F)F | 130 | 216 | 160 | 9 | 43 | Kp at 2 h [13]: 1.4; concentration at 2 h [14]: 260 ng/mL; concentration at 4 h [15]: 220 ng/mL; concentration at 2 h [16]: 310 ng/g; concentration at 4 h [17]: 290 ng/g; IC50 [18]: 790 nM |
| CCOc1cc(N2CC(n3c(=O)[nH]c4ccccc43)C2)ncc1Cl | 270 | 259 | – | 15 | 46 | Kp at 2 h [6]: 0.36; concentration at 2 h [7]: 5770 ng/mL; concentration at 4 h [8]: 5780 ng/mL; concentration at 2 h [9]: 2050 ng/g; concentration at 4 h [10]: 2370 ng/g; efflux ratio (MDR1 [11]): 1.18; Papp (MDR1 [12]): 13 ×10⁻⁶ cm/s |
| CC(C)(C)OC(=O)N1CCC2(CC1)C(=O)Nc1ccc(Br)cc12 | 10000 | 120 | – | – | – | – |
| O=C1Nc2ccccc2C12CCN(c1ccc(Cl)nn1)CC2 | – | 217 | 24 | 45 | 95 | – |
| O=C1Nc2c(Br)cccc2C12CCN(c1ccc(Cl)nn1)CC2 | 3090 | 65 | 9 | – | – | – |
| O=C1Nc2ccc(F)cc2C12CCN(c1ccc(Cl)nn1)CC2 | – | 184 | 31 | 11 | 57 | – |
| CCNc1cc(N2CC(n3c(=O)[nH]c4ccccc43)C2)nnc1Cl | 280 | 291 | – | 0 | 23 | Kp at 2 h [6]: 0.03; concentration at 2 h [7]: 1480 ng/mL; concentration at 4 h [8]: 842 ng/mL; concentration at 2 h [9]: 48 ng/g; concentration at 4 h [10]: 31 ng/g |
| O=C1Nc2cc(Br)ccc2C12CCN(c1ccc(Cl)nn1)CC2 | – | 183 | 76 | – | – | – |
| O=C1Nc2ccc(Br)cc2C12CCN(c1ccc(C(F)(F)F)nn1)CC2 | 400 | 53 | 46 | 4 | 20 | – |
| O=C1Nc2ccc(C3CC3)cc2C12CCN(c1ccc(Cl)nn1)CC2 | 630 | 169 | 105 | 45 | 100 | – |
| CCNc1cc(N2CC(n3c(=O)[nH]c4ccc(Br)cc43)C2)nnc1Cl | 230 | 241 | – | 9 | 26 | Kp at 2 h [13]: 0.07; concentration at 2 h [14]: 254 ng/mL; concentration at 4 h [15]: 416 ng/mL; concentration at 2 h [16]: 18 ng/g; concentration at 4 h [17]: 18 ng/g |
| O=C1Nc2ccc(Br)cc2C12CCN(c1ccc(Cl)nn1)CC2 | 1020 | 232 | 100 | 8 | 25 | – |
| CCOc1cc(N2CCC3(CC2)C(=O)Nc2ccc(Br)cc23)nnc1Cl | 210 | 380 | 203 | 11 | 58 | Kp at 2 h [13]: 0.37; concentration at 2 h [14]: 49 ng/mL; concentration at 4 h [15]: 17 ng/mL; concentration at 2 h [16]: 18 ng/g; Drug uptake ([17]; in vivo, 4 h, BLD = below limit of detection): Bld |
| O=C1Nc2ccc(Br)cc2C12CCN(c1cccnn1)CC2 | – | 141 | 7 | – | – | – |
| CCOc1nc(N2CC(n3c(=O)[nH]c4cc(C(F)(F)F)ccc43)C2)ncc1Cl | 150 | 220 | – | – | – | Drug metabolism [4, 19]: Bld; Drug metabolism [5, 19]: Bld |
